High-throughput results from PubChem BioAssay.
MPTP inh – mitochondrial permeability transition pore inhibitors, primary screen, biochemical, isolated mouse mitochondria, absorbance | Ca2+ swelling absorbance, 30 min | 360,000 tested, 1.4% active | AID 602449, 2012 | inhibition, % at 10 µM;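 active = inhibition of 50% or more, scaled per plate between neutral and stimulator controls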
SKN-1 block – suppressors of acrylamide-induced Pgst-4::GFP reporter in worms, primary screen, SKN-1 inhibitor project, whole organism, uHTS, GFP/RFP fluorescence ratio, strain VP596. C. elegans VP596 Pgst-4::GFP/RFP ratio, 24 h. inhibition, % at 21.8 µM. 360,000 tested, 0.49% active. AID 624304, 2012;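 active = interference check ratio from 0.5 to 1.5 plus GFP to RFP signal ratio inhibition reaching or exceeding a fixed threshold, cut at about 30% in these data, passing the limit was not always enough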
ATG4B inhibitor – ATG4B protease inhibitors, primary screen, biochemical, fluorescence, uHTS | Cysteine protease ATG4B (Homo sapiens), Q9Y4P1 | inhibition, % at 8.33 µM | ATG4B cleavage of LC3-PLA2, NBD-HPC fluorescence, 1 h | 340,000 tested, 0.51% active; in the data active = inhibition above about 40%
Target sequence (Q9Y4P1 whole entry, looked up): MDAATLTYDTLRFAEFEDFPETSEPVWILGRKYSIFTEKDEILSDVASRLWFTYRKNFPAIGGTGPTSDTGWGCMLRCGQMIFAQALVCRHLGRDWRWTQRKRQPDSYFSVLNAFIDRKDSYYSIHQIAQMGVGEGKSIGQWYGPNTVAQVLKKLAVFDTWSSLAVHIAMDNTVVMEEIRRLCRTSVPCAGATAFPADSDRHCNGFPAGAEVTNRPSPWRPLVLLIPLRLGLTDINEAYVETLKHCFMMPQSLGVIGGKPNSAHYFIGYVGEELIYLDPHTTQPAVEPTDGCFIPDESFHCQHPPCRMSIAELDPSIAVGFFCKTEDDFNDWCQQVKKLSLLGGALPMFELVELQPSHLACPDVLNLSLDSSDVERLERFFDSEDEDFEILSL
MT1-MMP act inh – blockers of MT1-MMP proenzyme processing, primary screen, HT1080 RFP-PRO-GFP cells, GFP/RFP fluorescence | GFP/RFP ratio fluorescence, overnight; percent of plate control window, DMSO zero | GFP/RFP ratio change, % at 20 µM | 360,000 tested, 0.061% active;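 active = GFP/RFP ratio change of at least 30% with cell ATP level not reduced by more than half and red fluorescence within 50% of control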
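system = RFP-PRO-GFP reporter HT1080 cells | dosing = 20 µM single dose, 1% DMSO | timing = overnight cell settling, then overnight compound exposure, 37 °C, 5% CO2 | read-out basis = GFP/RFP fluorescence ratio | controls = DMSO and RFP-L50D-GFP cell wells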
MPTP counter – fluorescence retest of MPTP screen hits in isolated mitochondria, single concentration. shares compounds with MPTP inh. membrane potential, Rhodamine 123 fluorescence. inhibition, % at 10 µM. 5,000 tested, 78% active. AID 624504, 2012; in the data active = inhibition above about 22%
MPTP swell DR – mitochondrial permeability transition pore inhibitors, dose response, biochemical, absorbance, uHTS hits; shares compounds with MPTP inh; isolated mitochondria swelling; IC50, µM; 780 tested, 58% active; AID 651561, 2012; in the data active = IC50 below about 20 µM
MPTP counter DR – fluorescent counter-screen in isolated mitochondria, dose response, counter-screen for MPTP inhibitor project, biochemical, fluorescence, uHTS hits. AID 651564, 2012. shares compounds with MPTP inh. IC50, µM. 780 tested, 49% active. isolated mitochondria counterscreen, fluorescence read-out; in the data active = IC50 below about 80 µM
Hits are given with their value; 0 = inactive; - = no result given. Most compounds without a hit are left out; they make up all but 2.3% or so of the library.

SMILES	MPTP inh	SKN-1 block	ATG4B inhibitor	MT1-MMP act inh	MPTP counter	others
Cc1cccc(C)c1NC(=O)C(c1cccc2ccccc12)n1c(=O)c(-c2cc3ccccc3[nH]2)nc2ccccc21 (stereo unspecified)	0	0	-	0	-
c1ccc(-c2nc(SCc3nc4ccccc4[nH]3)c3oc4ccccc4c3n2)cc1	50	0	0	0	85
Cc1ccc(NC(=O)CSc2ccccc2NC(=O)c2ccccc2)cc1Cl	92	0	0	0	65
CC(C)CCCCCCCCCCCCC(=O)NCC(=O)NC1C(C)OC(Nc2ncnc3nc[nH]c23)C(O)C1O (stereo unspecified)	0	0	0	0	-
Cc1cc(/C=N/NC(=O)C(O)(c2ccccc2)c2ccccc2)c(C)n1-c1ccc(C(=O)O)cc1	0	0	0	0	-
CC(c1ccco1)N(C(=O)c1ccccc1NS(=O)(=O)c1cccc([N+](=O)[O-])c1)c1ccccn1 (stereo unspecified)	51	0	0	0	78
CCOc1cc(CNCCSc2nnnn2C)cc(Br)c1OCc1ccc(F)cc1	93	68	0	0	0	MPTP swell DR=0;MPTP counter DR=23
O=C(NCc1ccncc1)C1CCN(S(=O)(=O)c2ccc(Cl)c(C(F)(F)F)c2)CC1	0	0	0	0	-
O=C(c1cccc(C(F)(F)F)c1)c1c[nH]c(C(=O)NCCCN2CCOCC2)c1	0	0	0	0	-
CC1Sc2ccc(S(=O)(=O)N3CCC(C(=O)Nc4ccc(Cl)cc4)CC3)cc2NC1=O (stereo unspecified)	99	0	0	0	100
COc1ccc(-c2noc(-c3ccc4c(c3)OCO4)n2)cc1	0	0	0	0	-
O=[N+]([O-])c1cccc(-c2nc3ccc([N+](=O)[O-])cc3[nH]2)c1	93	0	0	0	83
CCn1cc(CN2CCC(C(=O)Nc3cccc(-c4cccc(OC)c4)c3)CC2)c(C)n1	0	0	0	0	-
Cc1ccc(NNC(=O)C(O)(c2cccc(C(F)(F)F)c2)c2cccc(C(F)(F)F)c2)cc1	72	0	0	0	69
O=C(NC(=S)Nc1cc([N+](=O)[O-])ccc1O)C1CC1	0	0	0	0	-
CC(=O)N1CCCc2cc(S(=O)(=O)NCCC3=CCCCC3)ccc21	51	0	0	0	23
CCCCc1cc(=O)oc2cc(C)cc(O)c12	86	0	0	0	96
O=C1NC(Cc2c[nH]c3ccccc23)C(=O)N1Cc1ccccc1 (stereo unspecified)	0	0	0	0	-
COc1ccccc1N1CCN(CC(=O)Nc2ccc3c(c2)OCCO3)CC1	0	0	0	0	-
COc1ccccc1NC(=O)c1ccc(S(=O)(=O)N2CCCC(C)C2)cc1 (stereo unspecified)	0	0	0	0	-
CCOc1ccc(CSCCNC(=S)Nc2ccc(OC)cc2)cc1	0	0	0	0	-
Cc1cc(C)c(N2CCN(S(=O)(=O)N3CCCCCC3)CC2)c(C)c1	78.9	0	0	0	0	MPTP swell DR=0;MPTP counter DR=17.4
O=C(COC(=O)Cc1ccc(Cl)cc1)Nc1ccc(OC(F)F)cc1	0	0	0	0	-
CCCCCCN1C=CC=C/C1=C/C=C(C#N)C#N	0	0	0	0	-
O=C(NCc1ccco1)c1ccccc1NS(=O)(=O)c1ccc(Cl)s1	90	0	0	0	79
SMILES	MPTP inh	SKN-1 block	ATG4B inhibitor	MT1-MMP act inh	MPTP counter	others
NS(=O)(=O)c1ccc(NC(=S)Nc2cc(Cl)c(Cl)cc2Cl)cc1	88	0	0	0	92
CC(C)CC(=O)NC(Nc1ccc([N+](=O)[O-])cc1)C(Cl)(Cl)Cl (stereo unspecified)	90	0	0	0	96
O=C(N/N=C/c1ccc(OCc2ccc(F)cc2)cc1)c1ccccc1	0	0	0	0	-
O=C(c1cccc(S(=O)(=O)N2CCN(c3ccccc3)CC2)c1)N1CCN(c2ccccc2O)CC1	0	0	0	0	-
CCOC(=O)C(Oc1ccc(=O)n(-c2ccccc2)n1)C(C)=O (stereo unspecified)	0	0	0	0	-
CC(=O)N1CCN(S(=O)(=O)c2ccc(S(=O)(=O)NCC(C)C)cc2)CC1	0	0	0	0	-
O=C1C2C3C=CC(C2C(=O)N1CCO)C1C(=O)N(CCO)C(=O)C31 (stereo unspecified)	0	0	0	0	-
CCCCNCCOCCOc1ccccc1-c1ccccc1	83	0	0	0	0	MPTP swell DR=0;MPTP counter DR=0
CCCCCCCCN1C(=O)[C@H](CC(=O)NCc2ccc(OC)c(OC)c2)C[C@@]2(C(=O)OC)CC(C)(C)CC=C12	0	0	-	0	-
O=C(CSc1nc(-c2ccccc2Cl)ns1)Nc1ccc2c(c1)OCO2	87	0	0	0	80
COc1ccc(-c2cc(C(F)(F)F)nc(SCCC(=O)NCc3ccccc3)n2)cc1	59.6	0	0	0	0	MPTP swell DR=0;MPTP counter DR=0
O=C(CN1C(=O)NC2(CCOc3ccccc32)C1=O)N1CCCCC1 (stereo unspecified)	0	0	0	0	-
CC1(C)COC(c2cccn2Cc2ccc(F)cc2Cl)=N1	0	0	0	0	-
CC1=NN(C(N)=S)C(=O)C1N=Nc1ccc(Cl)cc1Cl (stereo unspecified)	55	0	0	0	83
COCCN1C(=O)CSCC1(C)C(=O)NC(C)C (stereo unspecified)	0	0	-	0	-
N/C(=N\OC(=O)Cc1cccs1)c1ccc([N+](=O)[O-])cc1	0	0	0	0	-
O=S(=O)(c1ccccc1)N1CCN(C(=S)Nc2ccc(F)cc2)CC1	0	0	0	0	-
Cc1ccc(CN2CCNC(=O)C2CC(=O)NCCCn2ncc3ccccc32)o1 (stereo unspecified)	0	0	0	0	-
O=C(Nc1ccc(C(F)(F)F)cc1)N1CCN(c2ccnc3cc(Cl)ccc23)CC1	79	0	0	0	81
CCOC(=O)c1sc(NC(=O)CSc2nccc(C)n2)c(C#N)c1C	0	0	0	0	-
N/C(=N\OC(=O)COc1ccc2ccccc2c1)c1cccnc1	60.8	42.4	0	0	83.6
CCCCCCN1C=C/C(=C\C=C(C#N)C#N)c2ccccc21	51	0	0	0	0	MPTP swell DR=9.3;MPTP counter DR=<2.5
Nc1nc2ccccc2n1Cc1ccc(Cl)c(Cl)c1	0	0	0	0	-
O=C1CCCN2N=C(SCC(=O)Nc3cccc(C(F)(F)F)c3)SC2=N1	74	0	0	0	74
COc1ccc(Cn2c(-c3ccc(OC)cc3)nc3ccccc32)cc1	0	0	0	0	-
Cc1cccc2sc(N(CCCN(C)C)C(=O)c3ccc(C(=O)c4ccccc4)cc3)nc12	84	0	0	0	0	MPTP swell DR=11;MPTP counter DR=64
Cc1c(CC(Cl)(Cl)Cl)c2c(n1O)CC(C)(C)CC2=O	72	0	0	0	47
CC(C)C(C)NC(=O)COc1ccc(-c2ccccc2)cc1 (stereo unspecified)	0	0	0	0	-
